Screening data as filed in PubChem BioAssay.
Rows were chosen to be rich in hits. Some 4.8% of all compounds tested hit in one or more screens of this group.
PAFAH1B2 inh – inhibitors of human PAFAH1B2 | P68402 | recombinant PAFAH1B2, FP-rhodamine activity probe, fluorescence polarization | inhibition, % at 3.39 µM | actives 1.2% (n = 340,000) | AID 492953;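 active = inhibition above the mean of all tested compounds plus 3 SD, cut at about 24% in these data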;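 note: 0% = enzyme with DMSO and 100% = wells lacking PAFAH1B2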
Target sequence (P68402 whole entry, looked up): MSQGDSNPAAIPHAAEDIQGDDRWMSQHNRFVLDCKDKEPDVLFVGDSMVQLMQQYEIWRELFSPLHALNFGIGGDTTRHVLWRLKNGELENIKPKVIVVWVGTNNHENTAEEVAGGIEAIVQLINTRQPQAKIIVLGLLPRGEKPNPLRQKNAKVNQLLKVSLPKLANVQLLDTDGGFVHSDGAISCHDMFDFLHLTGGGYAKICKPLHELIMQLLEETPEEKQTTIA
PAFAH1B3 FP inh – blocks human PAF acetylhydrolase 1B catalytic subunit 3; Q15102; recombinant PAFAH1B3, FP-rhodamine probe, fluorescence polarization; inhibition, % at 3.39 µM; actives 0.28% (n = 340,000); AID 492972;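 active = inhibition above the screen-wide average of all tested compounds plus 3 SD, cut at about 25% in these data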;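 note: 0% = enzyme with DMSO only and 100% = wells lacking PAFAH1B3 protein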
pPAFAH FP inh – pPAFAH (human) enzyme inhibition. recombinant pPAFAH, FP-rhodamine probe fluorescence polarization. Q13093. inhibition, % at 3.39 µM. actives 1.5% (n = 330,000);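 active = inhibition above the mean inhibition across the screen plus 3 SD, cut at about 25% in these data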;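 note: inhibitors block binding of the rhodamine activity-based probe so polarization drops; 0% = enzyme with DMSO and 100% = wells lacking pPAFAH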
NR3A LBD binder – modulates the human NR3A ligand-binding domain. NR3A LBD differential scanning fluorimetry, Tm shift; 0% = protein alone, 100% = glycine-bound protein. Tm shift relative to glycine control, % at 25 µM. actives 2.5% (n = 340,000). AID 1259313;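 active = melting temperature shift of at least 10% of the positive control shift, at one fixed dose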
PAFAH2 inh – PAFAH2 (human) inhibition; Q99487; recombinant PAFAH2, FP-rhodamine activity probe, fluorescence polarization; inhibition, % at 3.39 µM; actives 0.99% (n = 340,000);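 active = inhibition above the mean over all tested compounds plus 3 SD, cut at about 30% in these data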;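 note: inhibitors block probe labeling of enzyme so polarization drops; 0% = enzyme with DMSO and 100% = wells lacking PAFAH2 protein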
UCH37 inh – inhibitors of human deubiquitinating enzyme UCH37; inhibition, % (concentration not given with the values); actives 0.33% (n = 330,000); Q9Y5K5; purified proteasome/UCH37, Ub-AMC cleavage fluorescence; AID 588478;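 active = mean inhibition over replicate wells above about 20%, limit read from the data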;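 note: 0% = compound-free wells with enzyme and 100% = wells lacking proteasome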
Target sequence (Q9Y5K5 whole entry, looked up): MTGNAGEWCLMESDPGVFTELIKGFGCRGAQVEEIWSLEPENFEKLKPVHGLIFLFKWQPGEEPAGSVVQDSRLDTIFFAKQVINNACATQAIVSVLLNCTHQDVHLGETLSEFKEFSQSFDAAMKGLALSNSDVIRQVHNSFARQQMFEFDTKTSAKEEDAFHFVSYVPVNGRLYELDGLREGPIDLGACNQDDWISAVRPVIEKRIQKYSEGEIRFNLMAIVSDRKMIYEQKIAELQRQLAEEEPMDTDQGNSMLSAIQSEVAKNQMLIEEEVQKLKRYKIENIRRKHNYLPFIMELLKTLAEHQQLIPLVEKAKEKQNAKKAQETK
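Material: Human UCH37 enzyme supplied as purified proteasome complex | Schedule: 30 min preincubation with enzyme, 25 min cleavage at room temperature | Detection: AMC fluorescence 355/460 nm | Measure: % inhibition of Ub-AMC cleavage fluorescence | Controls: Wells without proteasome as full block, compound-free enzyme plus substrate as uninhibited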
* = called active by the depositor; · = not tested or not shown.

SMILES | PAFAH1B2 inh | PAFAH1B3 FP inh | pPAFAH FP inh | NR3A LBD binder | PAFAH2 inh | UCH37 inh
Cc1ccc(S(=O)(=O)Nc2ccc(Br)cc2C(NCC(=O)O)c2ccccc2)cc1 (stereo not given) | 21 | 4 | 10 | 1 | 2 | 1
NC(=S)NNC(=O)/C(=C/c1ccc(Br)cc1)NC(=O)c1ccccc1 | 0 | 3 | 1 | 13* | 3 | 2
CC1(C)S/C(=N/N=Cc2ccco2)NC1=O | · | · | · | · | · | 13
COc1ccccc1OCC(O)COC(N)=O (stereo not given) | 1 | 7 | 2 | 13* | 3 | 3
Cc1ccccc1C=NNc1nc2ccccc2c(=O)n1O | · | · | · | · | · | 3
O=C(NN=C/C=C\c1ccco1)c1cccnc1 | · | · | · | · | · | 19
CC1CCCCC1NC(=O)CSc1nnc(COc2ccc(Cl)cc2)o1 (stereo not given) | 29* | 10 | -1 | -2 | -13 | 3
CCC(=O)Nc1ccc(-c2cc(-c3ccccc3)nc(-c3ccc(NC(=O)CC)cc3)n2)cc1 | -14 | -36 | -3 | 16* | -50 | -35
Clc1ccc(CCNc2nc3ccccc3s2)cc1 | 27* | 1 | 2 | 6 | 10 | 0
COc1ccc(-c2cc(C(=O)N3CCCC(C(F)(F)F)C3)c3ccccc3n2)cc1OC (stereo not given) | 0 | 6 | 1 | 18* | 1 | -41
Cc1ccc(O)c(C=NNC(=O)Cc2ccc(Cl)cc2)c1 | · | · | · | · | · | 0
O=C(Nc1ccccc1C(=O)NCCc1ccccc1)c1ccco1 | 2 | -1 | 9 | 16* | -2 | 1
CCN(CC)c1ccc(N=Nc2nn(C)c(C)c2[N+](=O)[O-])cc1 | 15 | 7 | 4 | 1 | -7 | 8
CCOC(=O)C1=C(C)N=c2sc(=Cc3cccc([N+](=O)[O-])c3O)c(=O)n2C1c1cc(OC)c(OC)c(OC)c1 (stereo not given) | · | · | · | · | · | 11
CC(C)NC(=O)C1CCCN(S(=O)(=O)c2cccs2)C1 (stereo not given) | 0 | 1 | 0 | 11* | -6 | 3
Cn1c(C(=O)NCCc2c[nH]c3ccccc23)cc2sccc21 | 8 | 5 | 20 | 16* | -2 | 7
CCOc1ccc(OCC(=O)Nc2ccc(OC)cc2)cc1 | 4 | -7 | -12 | -18 | 1 | 3
Cc1cc(-c2ccccc2)nc(N/N=C/c2ccc(O)cc2O)n1 | 9 | 13 | 20 | 11* | 7 | ·
CCC(=O)Nc1ccc(NC(=O)/C=C/c2ccc(Cl)cc2)cc1 | 3 | 5 | 4 | 20* | -4 | 2
Cc1noc(C)c1NC(=O)N(C)C[C@H]1Oc2c(NC(=O)Nc3ccc(C(F)(F)F)cc3)cccc2C(=O)N([C@H](C)CO)C[C@@H]1C | 4 | 4 | 9 | -5 | -1 | 1
O=C(Nc1nc2ccccc2s1)C1c2ccccc2Oc2ccccc21 | -26 | -27 | -51 | 11* | -45 | ·
CCCSc1nsc(NC(=O)C(c2ccccc2)c2ccccc2)n1 | -5 | 0 | -10 | 18* | -13 | -2
Cc1cccc(NC(=S)NN=C2CC(C)(C)Oc3ccc(O)cc32)c1 | · | · | · | · | · | -12
Cc1ccc(NC(=O)C2=C(c3ccccc3)S(=O)(=O)CCS2(=O)=O)cc1 | -4 | 4 | 4 | 14* | -8 | 3
O=C1CSC(=Nc2cc(Cl)ccc2Cl)N1 | 6 | 8 | -3 | 11* | -4 | 4
SMILES | PAFAH1B2 inh | PAFAH1B3 FP inh | pPAFAH FP inh | NR3A LBD binder | PAFAH2 inh | UCH37 inh
CCOC(=O)/C=C/[C@H]1CCc2cccc(Cl)c2O1 | -10 | 5 | -3 | 15* | 1 | 0
COc1cc(/C=C2\SC(=Nc3ccc(Cl)c(C(=O)O)c3)NC2=O)c(Br)c(Br)c1O | 9 | 21 | · | 13* | -18 | ·
COc1ccc(CC(=O)N(C)Cc2ccc(C(C)(C)C)cc2)cc1S(=O)(=O)N1CCOCC1 | 8 | 4 | 18 | 11* | 5 | 5
CC(O)(CS(=O)(=O)Cc1ccccc1Cl)C(=O)Nc1cccc(C(F)(F)F)c1 (stereo not given) | 2 | 5 | 2 | -6 | -8 | 2
CCN1C(=c2sc(=C3C(=O)N(c4ccccc4)N=C3C)n(CC)c2=O)C=Cc2ccccc21 | · | · | · | · | · | 4
CCOc1ccc(CCNC(=O)C2CCCN(c3nn4c(=O)cc(C)nc4s3)C2)cc1OCC (stereo not given) | 2 | 11 | 0 | 1 | 3 | -2
COc1cc(C=NNC(=S)NN=Cc2cc(OC)c(OC)c(OC)c2)cc(OC)c1OC | · | · | · | · | · | 5
Cc1nn(C)cc1/C=N/NC(=S)Nc1ccc(Cl)cc1Cl | -3 | 2 | 5 | 18* | -5 | ·
Cc1ccc(C=NNC(=O)c2ccc(OC3CCCC3)cc2)o1 | · | · | · | · | · | 3
O=C(N/N=C/c1ccco1)c1cc(-c2cccc(Br)c2)nc2ccccc12 | -4 | -8 | 3 | 12* | -20 | ·
COc1cc(C(=O)NN=Cc2ccc(OC(=O)c3ccccc3)c(OC)c2)ccc1O | · | · | · | · | · | 4
Cc1ccc(S(=O)(=O)N2C[C@@H]3c4ccccc4N(S(=O)(=O)c4ccc(C)cc4)[C@@H]3[C@@H](C)C2CC(=O)c2ccccc2)cc1 (stereo not given in full) | 2 | -1 | -10 | 3 | -6 | 1
Cc1ccc(SCC(=O)OCC(=O)NCc2cccs2)cc1 | 28* | 5 | 24 | -3 | 3 | 3
[O-][n+]1c(/C=C/c2ccccc2)ccc2ccccc21 | 0 | 6 | · | 19* | 3 | -20
CC(=O)Nc1ccc(Nc2ccc([N+](=O)[O-])cn2)cc1 | 1 | 3 | 1 | 11* | -1 | 12
COc1cc(C=NNC(=O)CC(=O)NCCc2ccccc2)ccc1O | · | · | · | · | · | -1
O=C(Cc1ccccc1)Nc1ccc2oc(=O)ccc2c1 | 2 | 5 | 3 | -1 | 0 | -38
O=C(/C=C\Nc1ccccc1Br)c1ccc2c(c1)OCO2 | 2 | 2 | 1 | 36* | -6 | 0
COc1ccccc1C(=O)NNC(=O)c1ccc(NS(=O)(=O)c2cccs2)cc1 | 3 | 9 | 12 | 1 | -9 | 2
Cc1cc(/C=C2\C(=N)N3C(SCc4ccccc4)=NSC3=NC2=O)c(C)n1Cc1ccccc1 | 5 | 7 | 1 | 14* | -3 | -383
COc1cccc(Nc2ccc(C(=O)O)cc2N)c1 | 3 | 6 | 25* | 0 | -2 | -23
Cc1ccc(NC(=O)c2ccc(-n3cccn3)c([N+](=O)[O-])c2)cc1C | 10 | 6 | 6 | 13* | -2 | 0
O=C(Nc1ccc([N+](=O)[O-])cc1)C(Cc1ccccc1)N1C(=O)c2cccc3cccc(c23)C1=O (stereo not given) | -3 | -13 | -5 | 11* | -18 | 4
CC(=NN(c1ccccc1)c1ccccc1)c1ccc(N)cc1 | · | · | · | · | · | 3
COc1ccc(N(C(C)C(=O)NN=Cc2cc(Br)c(C)o2)S(C)(=O)=O)cc1 (stereo not given) | · | · | · | · | · | 1
CN(c1cccc(NC(=O)CCSc2ccccc2)c1)S(C)(=O)=O | 8 | 2 | 9 | -5 | 8 | 0
Cc1cc(-c2ccccc2)nc(NN=Cc2ccc(O)cc2)n1 | · | · | · | · | · | 6
COc1ccc(C(=O)Nc2cccc(NC(=O)c3cccs3)c2)cc1OC | 1 | 7 | -7 | 6 | -5 | 2
COc1ccc(C(=O)Nc2nc3ccc(S(C)(=O)=O)cc3s2)cc1 | 6 | 6 | -2 | 10* | 11 | 1
